Measurements reported in ChEMBL document CHEMBL4261550, “Triazolopyrimidines identified as reversible myeloperoxidase inhibitors” (Medchemcomm, 2017).

Legend:
[1] = biological target: T1, Myeloperoxidase (Homo sapiens) (UniProt P05164); assay: Inhibition of human MPO assessed as reduction in enzyme-mediated chlorination by measuring reduction in HOCl formation at 10 uM preincubated for 10 mins followed by H2O2/NaCl addition and measured at 30 secs time interval for 5 mins by APF dye based fluorescence assay relative to control
T1 sequence (whole entry): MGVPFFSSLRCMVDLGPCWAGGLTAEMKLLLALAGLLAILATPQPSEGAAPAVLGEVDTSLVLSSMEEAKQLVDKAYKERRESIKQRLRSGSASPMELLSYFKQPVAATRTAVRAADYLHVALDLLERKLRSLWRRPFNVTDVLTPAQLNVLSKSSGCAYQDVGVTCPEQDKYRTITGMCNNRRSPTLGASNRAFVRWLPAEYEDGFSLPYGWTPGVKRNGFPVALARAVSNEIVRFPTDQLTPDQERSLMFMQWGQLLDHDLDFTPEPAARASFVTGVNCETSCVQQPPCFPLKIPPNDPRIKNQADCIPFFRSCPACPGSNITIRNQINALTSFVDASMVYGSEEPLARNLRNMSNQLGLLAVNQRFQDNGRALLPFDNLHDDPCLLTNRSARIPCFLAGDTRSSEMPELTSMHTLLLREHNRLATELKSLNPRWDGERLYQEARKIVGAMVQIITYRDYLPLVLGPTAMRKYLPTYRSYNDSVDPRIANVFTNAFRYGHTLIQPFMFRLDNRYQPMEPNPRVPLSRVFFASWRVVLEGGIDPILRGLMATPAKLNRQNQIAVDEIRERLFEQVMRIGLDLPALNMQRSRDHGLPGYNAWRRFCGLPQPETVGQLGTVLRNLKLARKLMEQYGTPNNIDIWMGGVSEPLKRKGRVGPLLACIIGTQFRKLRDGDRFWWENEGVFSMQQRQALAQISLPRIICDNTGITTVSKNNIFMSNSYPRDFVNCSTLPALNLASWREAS
In short: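 HTS APF chlorination, 1536-well: 1.75 nM human MPO with 20 μM H2O2 final, compound 10 μM final, preincubated 10 min; APF reagent added, fluorescence 485/535 nm read every 30 s for 5 min; slope normalized to DMSO (0%) and no-MPO wells (100% inhibition).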

[2] = species on record: Homo sapiens; assay: Selectivity ratio of IC50 for recombinant human LPO isoform-1 (26 to 712 residues) expressed in baculovirus infected insect cells to IC50 for human MPO
In short: (§1)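 LPO isoform 1 residues 26–712, baculovirus/T. ni expressed, purified by cation exchange, hydrophobic interaction and size exclusion; 2.0 nM in 100 mM KPi pH 7.4, 10 min rt preincubation with inhibitor; then 400 μM KI/240 μM 3-iodotyrosine mix and 20 μM H2O2 (added solutions); 3,5-iodotyrosine formation monitored.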

[3] = biological target: T2, Myeloperoxidase (Homo sapiens, UniProt P05164); assay: Inhibition of human MPO peroxidase activity in presence of H2O2 measured at 30 secs time interval for 5 mins by amplex red reagent based fluorescence assay
T2 sequence (P05164 whole entry): T1 sequence (whole entry)

[4] = biological target: T2, Myeloperoxidase; assay: (§2) Inhibition of human MPO assessed as reduction in enzyme-mediated chlorination by measuring reduction in HOCl formation preincubated for 10 mins followed by H2O2/NaCl addition and measured at 30 secs time interval for 5 mins by APF dye based fluorescence assay
[5] = biological target: T3, Eosinophil peroxidase (Homo sapiens, UniProt P11678); assay: Inhibition of eosinophil peroxidase (unknown origin)assessed as reduction in H2O2-catalyzed 3-bromo tyrosine formation using tyrosine and potassium bromide preincubated for 10 mins followed by tyrosine/potassium bromide/H2O2 addition and measured after 15 mins by RP-UPLC analysis
T3 sequence (P11678 whole entry): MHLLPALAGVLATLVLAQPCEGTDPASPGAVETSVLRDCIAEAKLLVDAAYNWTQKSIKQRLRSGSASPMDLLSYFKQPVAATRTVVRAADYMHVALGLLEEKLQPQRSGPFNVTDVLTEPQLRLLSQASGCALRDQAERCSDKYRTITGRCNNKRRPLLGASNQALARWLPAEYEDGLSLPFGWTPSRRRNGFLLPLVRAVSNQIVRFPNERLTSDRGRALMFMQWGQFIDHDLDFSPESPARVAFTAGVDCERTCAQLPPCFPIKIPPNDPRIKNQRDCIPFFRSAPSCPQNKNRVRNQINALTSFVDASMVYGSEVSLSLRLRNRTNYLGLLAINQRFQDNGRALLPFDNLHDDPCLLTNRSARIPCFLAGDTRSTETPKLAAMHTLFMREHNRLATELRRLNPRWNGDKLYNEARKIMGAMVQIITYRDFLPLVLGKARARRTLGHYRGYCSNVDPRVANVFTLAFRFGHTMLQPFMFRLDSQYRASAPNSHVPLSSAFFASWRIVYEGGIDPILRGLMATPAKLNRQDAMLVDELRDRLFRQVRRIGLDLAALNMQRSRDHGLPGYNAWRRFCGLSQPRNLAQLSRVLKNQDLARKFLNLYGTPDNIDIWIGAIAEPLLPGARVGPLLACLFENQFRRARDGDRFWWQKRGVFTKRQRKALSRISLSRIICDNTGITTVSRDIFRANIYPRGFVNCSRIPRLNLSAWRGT
In short: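 Commercial EPX, purity ≥98%, 0.6 μM, in 100 mM KPi pH 7.4, preincubated with inhibitor 10 min at rt; then 400 μM tyrosine/1200 μM KBr mix, followed by 20 μM H2O2 (added solutions); 3-bromotyrosine quantified by reversed-phase LC, column 60 °C, MeOH/TFA gradient.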

[6] = species on record: Homo sapiens; assay: Selectivity ratio of IC50 for recombinant human C-terminal His6-tagged TPO (15 to 839 residues) expressed in baculovirus infected insect cells to IC50 for human MPO
In short: as §1, with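 “TPO” for “LPO isoform 1”, “15–839 with C-terminal His6,” for “26–712,”, “Ni affinity, anion exchange” for “cation exchange, hydrophobic interaction”, “4.0” for “2.0”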

[7] = Redox activity assessed as conversion of resazurin reagent to resorufin at 10 uM after 30 mins by fluorescence assay relative to control; assay type: physicochemical; conditions: 0.5 h
In short: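 Redox counterscreen: compound 10 μM final incubated with 5 μM resazurin reagent (final) 30 min; fluorescence intensity read; normalized to a reactive styrylpyrimidotriazinedione standard at 10 μM as 100%.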

[8] = biological target: Lactoperoxidase (Homo sapiens, UniProt P22079); assay: Inhibition of recombinant human LPO isoform-1 (26 to 712 residues) expressed in baculovirus infected insect cells assessed as reduction in H2O2-catalyzed 3,5-iodo tyrosine formation using 3-iodotyrosine and potassium iodide preincubated for 10 mins followed by 3,5-iodo tyrosine/potassium iodide/H2O2 addition and measured after 15 mins; in short: as §1
[9] = biological target: T2, Myeloperoxidase; assay: Inhibition of human MPO assessed as reduction in enzyme-mediated chlorination by measuring reduction in HOCl formation in presence of H2O2/NaCl measured at 30 secs time interval for 5 mins by APF dye based fluorescence assay
[10] = biological target: MPO, mouse (Mus musculus, UniProt P11247); assay: as §2, with “mouse C-terminal His10 tagged” for “human”, “MPO (Met16 to Thr718 residues)” for “MPO”
Chain of MPO, mouse (P11247 whole entry, looked up): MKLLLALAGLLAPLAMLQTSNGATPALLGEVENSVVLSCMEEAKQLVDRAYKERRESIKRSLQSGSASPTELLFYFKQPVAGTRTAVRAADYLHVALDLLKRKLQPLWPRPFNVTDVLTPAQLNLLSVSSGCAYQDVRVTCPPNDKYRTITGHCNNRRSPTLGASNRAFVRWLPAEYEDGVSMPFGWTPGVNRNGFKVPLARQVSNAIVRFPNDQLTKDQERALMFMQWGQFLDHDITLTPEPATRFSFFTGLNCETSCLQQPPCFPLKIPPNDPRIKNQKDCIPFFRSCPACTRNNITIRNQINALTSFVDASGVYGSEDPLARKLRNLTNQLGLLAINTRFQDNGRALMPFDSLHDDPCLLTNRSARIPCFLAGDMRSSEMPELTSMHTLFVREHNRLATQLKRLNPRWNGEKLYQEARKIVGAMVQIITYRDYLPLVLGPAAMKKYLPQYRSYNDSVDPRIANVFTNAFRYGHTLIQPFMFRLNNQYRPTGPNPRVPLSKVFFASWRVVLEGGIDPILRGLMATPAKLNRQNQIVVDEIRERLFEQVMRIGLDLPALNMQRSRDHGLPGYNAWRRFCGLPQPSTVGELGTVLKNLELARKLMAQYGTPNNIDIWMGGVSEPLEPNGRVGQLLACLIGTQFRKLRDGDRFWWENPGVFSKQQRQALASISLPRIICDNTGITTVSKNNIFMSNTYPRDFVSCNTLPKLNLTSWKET

Chain of Lactoperoxidase (P22079 whole entry, the tested form may be a part, canonical isoform): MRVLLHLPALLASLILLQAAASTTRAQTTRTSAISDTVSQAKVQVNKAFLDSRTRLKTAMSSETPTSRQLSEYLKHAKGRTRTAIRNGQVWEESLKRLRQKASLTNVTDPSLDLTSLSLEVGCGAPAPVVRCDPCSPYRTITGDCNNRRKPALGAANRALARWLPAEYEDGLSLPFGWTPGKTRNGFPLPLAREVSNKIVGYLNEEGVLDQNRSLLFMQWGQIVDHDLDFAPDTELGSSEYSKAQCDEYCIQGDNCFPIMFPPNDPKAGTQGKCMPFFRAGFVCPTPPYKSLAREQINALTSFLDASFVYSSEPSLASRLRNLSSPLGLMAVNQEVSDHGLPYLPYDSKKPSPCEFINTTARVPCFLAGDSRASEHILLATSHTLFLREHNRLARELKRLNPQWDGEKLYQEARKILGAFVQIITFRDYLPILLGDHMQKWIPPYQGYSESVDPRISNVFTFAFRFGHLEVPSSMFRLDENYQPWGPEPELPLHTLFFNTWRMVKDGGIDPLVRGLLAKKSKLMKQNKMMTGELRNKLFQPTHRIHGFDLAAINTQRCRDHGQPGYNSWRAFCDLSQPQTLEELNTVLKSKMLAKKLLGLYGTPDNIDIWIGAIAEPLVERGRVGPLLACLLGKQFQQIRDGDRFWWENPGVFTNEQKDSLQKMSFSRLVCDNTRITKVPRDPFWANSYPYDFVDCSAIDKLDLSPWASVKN

Row | Compound | inhibition [1] [%] | Ratio IC50 [2] | IC50 [3] [nM] | IC50 [4] [nM] | IC50 [5] [nM] | Ratio IC50 [6] | Activity [7] | IC50 [8] [nM] | IC50 [9] [nM] | IC50 [10] [nM]
1 | Nc1ccc(Oc2cc(Cl)c(Cl)cc2Cl)cn1 | 30 | > 10 | 840 | 360 | 160 | > 10 | Not Active | 13000 | 320 | 230
2 | Nc1nc(OCc2ccccc2)c2[nH]nnc2n1 | 30 | > 10 | 110 | 110 | 15 | > 10 | Not Active | > 30000 | 84 | 81
